Molecules are shown by their SMILES.

The series in a line: Toxicity liver stage against HepG2, at 10uM. Conditions: human, HepG2-A16-CD81EGFP cells; read-out: INHIBITION
It is filed as cell-based. More on the design: test concentration 10 uM, cell line HepG2-A16-CD81EGFP. An outline of the steps: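 Uninfected HepG2-A16-CD81EGFP cells, 3 × 10^3 per well, 1536-well, plated on prespotted compound at 10 μM final, parasite-free screening media added to match infected plates; puromycin 10 μM positive, DMSO 0.5% negative; run in parallel with 48 h PbLuc assay at 37 °C, 5% CO2; viability by CellTiter-Glo luminescence, normalized to controls.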
Take `CN(C)c1ncc(-c2ccc(C(N)=O)cc2)c(C2CNCCO2)n1` (stereo not given): the cytotoxicity at 10 µM was -1.42%.
Turning to `COCCC(=O)N1CC2(CCN(Cc3ccncc3)CC2)C1`, the cytotoxicity at 10 µM was -66.6%.
In the case of `Cn1ccc(-c2cc(C(=O)N3CCOCC3)c3ccccn23)n1`, the cytotoxicity at 10 µM is 7.9%.
Consider `CN(C)C(=O)CN1CCC2(COCc3cnc(N4CCOCC4)nc32)C1` (stereo not given), for which the cytotoxicity at 10 µM was -70.5%.
Consider `c1cnn(CC2CN(CC3CCCCC3)CCO2)c1` (stereo not given), for which the cytotoxicity at 10 µM was -7.85%.
As for `Cc1cc(C(F)(F)F)nn1C(C)C(=O)NN1CCOCC1` (stereo not given), the figure is -1.67%; as for `CN1CCCC1CNC(=O)CCOc1ccc(Br)cc1` (stereo not given), -16.9%; as for `CN1CCC(N2CCC(C(=O)N(C)C)CC2)CC1`, -1.82%.
As to `c1cncc(COCC2CN(Cc3ccsc3)Cc3ccnn3C2)c1` (stereo not given), the cytotoxicity at 10 µM was -140%.
`CCOC(=O)CCCN1CCCC(C(=O)Nc2ccc(Cl)cn2)C1` (stereo not given): the cytotoxicity at 10 µM amounted to 2.69%.
As for `Cn1nc(C(=O)N2CCOCC2)cc1C(=O)Nc1cc(Cl)cc(Cl)c1`, the cytotoxicity at 10 µM came to 27.9%.
Take `O=C1NCC(C(=O)Nc2ncc(Cc3cccc(F)c3)s2)N1` (stereo not given): the cytotoxicity at 10 µM is -2.45%.
For `Cc1nnc(C(C)N2CCc3[nH]c4ccc(Cl)cc4c3C2)o1` (stereo not given), the cytotoxicity at 10 µM is -9.77%.
In the case of `Cc1oncc1C(=O)N1CC[C@H]2[C@H](CO[C@@H]2CNS(C)(=O)=O)C1`, the cytotoxicity at 10 µM was found to be 0.0508%.
Turning to `CC(C)c1noc(C2CCCN2C(=O)CN2CCc3ccccc32)n1` (stereo not given), the cytotoxicity at 10 µM is -8.76%.
Turning to `CC(C)(C)CC(=O)N1CC[C@H]2CC(=O)N(CCc3c[nH]cn3)CC[C@H]2C1`, the cytotoxicity at 10 µM was -3.97%.
As to `N#Cc1ccc(C(=O)N2CCCC3(C=Cc4ccccc4O3)CC2)cn1` (stereo not given), the cytotoxicity at 10 µM worked out at 11.8%.
As for `O=C(NC1CC1)N1CCc2ncnc(-c3ccncc3)c2CC1`, the figure is -1.04%; as for `CCn1ncc2[nH]c(-c3cc(OC)c(OC)cc3OC)nc21`, -2.61%; as for `CCC1CN(C)c2ccccc2CN1C(=O)c1c[nH]c(=O)cc1C` (stereo not given), 16.1%.
Take `NCc1ccnc(Oc2ccccc2)c1`: the cytotoxicity at 10 µM was determined as 2.87%.
In the case of `COCCCC1(CO)CCCN(C(=O)c2cnc(C3CC3)nc2)C1` (stereo not given), the cytotoxicity at 10 µM is -39.7%.
Consider `Oc1cc(CC2COCCN(CC3(O)CCOCC3)C2)ncn1` (stereo not given), for which the cytotoxicity at 10 µM stood at 8.08%.
In the case of `O=C(NCCNS(=O)(=O)c1cccc(Cl)c1)C1CCCO1` (stereo not given), the cytotoxicity at 10 µM was found to be 11.5%.
Regarding `COc1cccc2c1OCC(NC(=O)NCc1cccs1)C2` (stereo not given), the cytotoxicity at 10 µM was -11%.
As for `Cc1ccc(C(=O)N2CCC(O)(CN3CCc4ccccc4C3)C2)s1` (stereo not given), the cytotoxicity at 10 µM is -1.61%.
Turning to `CCCN1CCN(C(=O)c2ccc3ccccc3n2)[C@H]2CS(=O)(=O)C[C@H]21`, the cytotoxicity at 10 µM is -3.31%.
For the compound `O=C(C1CC(F)(F)C1)N1CC[C@H]2OCC[C@@]2(COCC2CC2)C1`, the cytotoxicity at 10 µM was -3.09%.
On to `CCOC1(C)C(=O)c2ccccc2N1Nc1ccccc1C(=O)CC` (stereo not given), for which the cytotoxicity at 10 µM was determined as 12.9%.
Regarding `CCc1noc(CN(C)C(=O)c2ccccc2-c2ncn[nH]2)n1`, the cytotoxicity at 10 µM worked out at 16.7%.
Consider `N#Cc1nccnc1NC1CCN(c2ccccc2Br)C1` (stereo not given), for which the cytotoxicity at 10 µM was found to be 3.92%.
Consider `CC(C)Cc1nc(CN(C)c2cc(C(C)C)nc3ccnn23)no1`, for which the cytotoxicity at 10 µM came out at 3.61%.
Regarding `O=C([C@H]1C[C@H]2OCC[C@H]2N(CCc2ccccc2)C1)N1CCCO1`, the cytotoxicity at 10 µM was -72.8%.
The result for `CCc1nccn1C1CCCN(C(=O)Cc2ccc(OC)c(F)c2)C1` (stereo not given) reads -3.59%; that for `Fc1ccc(CN2CCO[C@H]3[C@H](OCc4ccncc4)CC[C@@H]32)cc1`, -26.7%.
For the compound `Cc1cc(C)n(CC(C)Nc2nc(-c3ccncc3)nc3c2CNC3)n1` (stereo not given), the cytotoxicity at 10 µM was -1.75%.
Take `Cc1n[nH]c(C2CN(C(=O)c3cc(Cl)c[nH]3)CCO2)n1` (stereo not given): the cytotoxicity at 10 µM amounted to 3.95%.
In the case of `CC(CN1CCOCC1)NC(=O)N1CCN(S(C)(=O)=O)CC1` (stereo not given), the cytotoxicity at 10 µM was determined as 0.243%.
Turning to `CC(=O)c1ccc(S(=O)(=O)NCc2cccnc2N(C)C)cc1`, the cytotoxicity at 10 µM came to 12.6%.
As to `CC(C)N(C)S(=O)(=O)N1CCCC1C(=O)N1CCSCC1` (stereo not given), the cytotoxicity at 10 µM was -16.5%.
For `CS(=O)(=O)N1CCC(c2nnc(Cn3ccnc3)n2C2CC2)CC1`, the cytotoxicity at 10 µM was -1.24%.
Take `COCCCN(C)c1nc(-c2ccncc2)nc(C)c1C`: the cytotoxicity at 10 µM was 2.8%.
Take `CCN1CCN(S(=O)(=O)N2CCC(OC)CC2)[C@H]2CS(=O)(=O)C[C@H]21`: the cytotoxicity at 10 µM is -1.6%.
The result for `Cc1cc(CN2CCN(C(=O)NCc3ccoc3)CC2)no1` reads -22.5%; that for `Cc1nc(CCNC(Cc2ccncc2)C(F)(F)F)cs1` (stereo not given), -1.48%; that for `NS(=O)(=O)c1ccc(F)c(C(=O)NCCSC2CCCCC2)c1`, 4.69%.
Turning to `Cc1ccc(N2CCN(C(=O)C(O)c3cccc(Cl)c3)CC2=O)cc1` (stereo not given), the cytotoxicity at 10 µM is -5.01%.
On to `Cc1nn(C)cc1-c1cc(C(F)(F)F)nn1CCC#N`, for which the cytotoxicity at 10 µM was 3.65%.
`CC(C)CCn1cc(C(=O)NC2CCS(=O)(=O)C2)c2ccccc2c1=O` (stereo not given): the cytotoxicity at 10 µM was -3.68%.
Turning to `Cc1ccsc1CN(C)Cn1nccc1-c1cccnc1`, the cytotoxicity at 10 µM turned out to be 7.49%.
As for `NC(=O)C1CCCN(c2ccc(CNC(=O)c3csnn3)cc2)C1` (stereo not given), the figure is -2.18%; as for `CC(Nc1cccc(F)c1C#N)c1cccc(S(N)(=O)=O)c1` (stereo not given), 12.8%; as for `CCCc1cc(C(=O)N(C)Cc2cnn(-c3cccc(OC)c3)c2)[nH]n1`, -2.4%.
Turning to `COCCN1CC(c2nc(CSC)no2)CCC1=O` (stereo not given), the cytotoxicity at 10 µM is -7.74%.
On to `NC(=O)CCN1CCC(C(=O)c2cc(F)ccc2F)CC1`, for which the cytotoxicity at 10 µM is -4.89%.
Consider `O=C(Nc1ccc(Cl)cn1)C1CCN(CCc2ccccn2)CC1`, for which the cytotoxicity at 10 µM was -6.55%.
Consider `O=C(CNC(=O)Nc1cccc(-c2nccs2)c1)NCCO`, for which the cytotoxicity at 10 µM is -2.77%.
In the case of `CC(C(=O)NS(=O)(=O)Cc1cc(-c2ccccc2)no1)C1CC1` (stereo not given), the cytotoxicity at 10 µM was -2.72%.
Turning to `Cc1ccc(N2CCN(CC3CC3)C3(CCN(C(C)C)CC3)C2=O)cn1`, the cytotoxicity at 10 µM was 16%.
Regarding `c1cnnc(N2CCCC2CNCc2nc(-c3ccoc3)no2)c1` (stereo not given), the cytotoxicity at 10 µM is -18.7%.
`O=C1NCCCc2[nH]c(C3CCCN(C(=O)C4CC4)C3)nc21` (stereo not given): the cytotoxicity at 10 µM worked out at 3.55%.
The result for `COCCOC(=O)N1CCC(c2nccn2CC2CC2)CC1` reads -2.08%; that for `CC(O)CCN(C)S(=O)(=O)Cc1ccc(Br)cc1` (stereo not given), 3.47%; that for `CC(C)c1nnc2sc(CC3CN(Cc4ccccc4)CCO3)nn12` (stereo not given), -2.66%.
`Nc1nc(CCC(=O)N2C[C@@H](CN3CCCC3)C[C@H](CO)C2)n[nH]1`: the cytotoxicity at 10 µM is -0.445%.
For the compound `COc1cc(C(=O)N(C2CC2)C2CC(=O)NC2=O)ccc1C` (stereo not given), the cytotoxicity at 10 µM was -3.58%.
As to `O=C(c1cscn1)N1C[C@H]2CCC[C@@]2(COCc2ccccn2)C1`, the cytotoxicity at 10 µM is -103%.
As for `Cc1nc(C)n(CC2CCCCN2Cc2nc(-c3ccco3)no2)n1` (stereo not given), the figure is -10.6%.
The result for `CN(Cc1nncn1C)c1nccc(N2CCC(O)CC2)n1` reads -1.78%; that for `O=C1CC[C@H]2[C@H](CCN2C(=O)C2CCCO2)N1Cc1cccnc1` (stereo not given in full), -8.6%.
The result for `CCNc1cc2c(nn1)CCN(C(=O)c1ccc(C(N)=O)cc1)C2` reads -15.6%.
Take `Cc1c(C2CC(=O)Nc3c2cnn3C(C)C)cnn1C` (stereo not given): the cytotoxicity at 10 µM is -6.72%.
The result for `Cc1nc2c(c(N3C[C@@H](C)[C@@](C)(O)C3)n1)CCC2` reads 9.74%; that for `Cc1c(C(=O)N2CCC2)nnn1-c1ccc2ncccc2c1`, -2.29%; that for `CO[C@@H]1CCN(C(=O)Cc2ccsc2)[C@H]1Cc1cccnc1`, 6.9%.
For the compound `CCC(CCN)n1ccc(C(F)(F)F)n1` (stereo not given), the cytotoxicity at 10 µM was -11.2%.
On to `COc1ncccc1CN1CCc2[nH]cnc2C1CCSC` (stereo not given), for which the cytotoxicity at 10 µM was -13.7%.
On to `Cc1noc(C)c1CN(Cc1cccs1)C1CCS(=O)(=O)C1` (stereo not given), for which the cytotoxicity at 10 µM was -0.375%.
As to `Cc1n[nH]c(C)c1CCC(=O)NCC1COc2ccccc2C1` (stereo not given), the cytotoxicity at 10 µM is -40.2%.
In the case of `CN(Cc1cnn(C)c1)C(=O)C1CCCN1Cc1ccccn1` (stereo not given), the cytotoxicity at 10 µM was -25.8%.
`CN1CCOC(C(=O)N2CCCC(C)(C)CC2)C1` (stereo not given): the cytotoxicity at 10 µM is 6.67%.
The result for `COc1ccc(CCC(=O)N2CCN(c3nc(C)ns3)CC2)cc1` reads 6.26%.
In the case of `CC(C)c1ncc2c(n1)CN(CC(=O)Nc1ccc(Cl)cn1)CC2`, the cytotoxicity at 10 µM is -1.4%.
As for `CC(C)n1nc2c(cc1=O)CN(c1ncnc3sccc13)CC2`, the figure is 49.7%.
With `O=C(CC1=CCCCC1)NCCc1csc(N2CCCC2)n1`, the cytotoxicity at 10 µM is -7.63%.
For the compound `COc1ccccc1C1(CNc2snc(Cl)c2C#N)CCOCC1`, the cytotoxicity at 10 µM worked out at 10.2%.
Turning to `CCCn1nccc1C(=O)N1CCN(C(=O)C2CC2)[C@@H]2CS(=O)(=O)C[C@@H]21`, the cytotoxicity at 10 µM was determined as 4.05%.
Turning to `COc1cccc2c1ccn2CCNC(=O)C(C)C`, the cytotoxicity at 10 µM amounted to 5.66%.
With `CCOCc1nc2c(c(N3CC=CC3)n1)CCN(CC1CC1)CC2`, the cytotoxicity at 10 µM is -21.2%.
Take `CC(NC(=O)N(C)Cc1ccc(Cl)s1)c1ccccn1` (stereo not given): the cytotoxicity at 10 µM was found to be 0.313%.
`COc1nn(C)cc1C(=O)NCC(=O)NCc1cccnc1`: the cytotoxicity at 10 µM is -6.32%.
For `N#Cc1cccc(NC(=O)N2CCC3(CCC(=O)N(C4CC4)C3)CC2)c1`, the cytotoxicity at 10 µM amounted to 3.9%.
Turning to `Cc1cc(C)nc(Nc2cccc(C3CCCN(C)C3)n2)n1` (stereo not given), the cytotoxicity at 10 µM was -4.45%.
On to `CNc1cc2c(nn1)CCN(C(=O)c1cccc3c1OCO3)C2`, for which the cytotoxicity at 10 µM is -10.6%.
For the compound `CCN(C)C(=O)c1cnc(-c2noc3cc(N4CCCCC4)ccc23)s1`, the cytotoxicity at 10 µM was 48.6%.

The values are drawn from ChEMBL document CHEMBL4513216, “Probing the Open Global Health Chemical Diversity Library for Multistage-Active Starting Points for Next-Generation Antimalarials” (ACS Infect Dis, 2020).
